# According to ChEMBL document CHEMBL4665634, “Inhibiting Aβ toxicity in Alzheimer's disease by a pyridine amine derivative” (Eur J Med Chem, 2019):
# Calls of active or inactive are those of the source. The calls are words filed in the database; no cut-off is given here.
# What was measured:
# [1] = system: Caenorhabditis elegans; experiment: Effect on skn-1 mRNA expression in Caenorhabditis elegans CL4176 at 50 uM by qRT-PCR analysis; type: functional
# Outline: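 CL4176 qRT-PCR of skn-1 or sod-3. RNA extracted with Trizol, EvaGreen qRT-PCR run for 40 cycles (95 °C 5 s, 60 °C 5 s). Normalized to ama-1 by the 2^−ΔΔCt method. Three independent RNA/cDNA preparations, run in triplicate.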
# [2] = Solubility of the compound in water; type: physicochemical
# [3] = Inhibition of Zn2+ induced amyloid beta (1 to 40) aggregation assessed as reduction in fluorescence intensity at 20 uM preincubated for 5 mins in presence of ZnCl2 followed by compound addition addition and incubated for 24 hrs by Thioflavin T based fluorometric assay
# Outline: (§1)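 Aβ40 (20 µM) preincubated with CuCl2 or ZnCl2 (20 µM) for 5 min at room temperature. Compound (20 µM) added, incubated 37 °C for 24 h. ThT (5 µM) added, fluorescence read at ex 450/em 485 nm. Mean ± S.D. of at least three independent experiments.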
# [4] = Inhibition of Zn2+ induced amyloid beta (1 to 42) aggregation assessed as reduction in fibril formation incubated for 24 hrs in presence of Zn2+ by Thioflavin T based fluorometric assay
# Outline: (§2)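 Aβ42 (20 µM) mixed with compound (0.1–100 µM), with or without Zn2+ (20 µM), in Tris-HCl pH 7.4, incubated at 37 °C for 24 h. ThT (5 µM) added, fluorescence read at ex 450/em 485 nm.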
# [5] = Disaggregation of Zn2+ induced fibrils of amyloid beta (1 to 40) assessed as appearance of small soluble fragments at 0.1 to 100 uM incubated for 24 hrs uranyl acetate staining-based by TEM analysis; details: dose microM 0.1-100, time 24.0 hrs
# [6] = molecular target: T1, Amyloid-beta precursor protein (Homo sapiens, UniProt P05067); experiment: Inhibition of self-induced aggregation amyloid beta (1 to 42) (unknown origin) assessed as reduction in fibril formation incubated for 24 hrs by Thioflavin T based fluorometric assay; outline: as §2
# T1 sequence (P05067 whole entry): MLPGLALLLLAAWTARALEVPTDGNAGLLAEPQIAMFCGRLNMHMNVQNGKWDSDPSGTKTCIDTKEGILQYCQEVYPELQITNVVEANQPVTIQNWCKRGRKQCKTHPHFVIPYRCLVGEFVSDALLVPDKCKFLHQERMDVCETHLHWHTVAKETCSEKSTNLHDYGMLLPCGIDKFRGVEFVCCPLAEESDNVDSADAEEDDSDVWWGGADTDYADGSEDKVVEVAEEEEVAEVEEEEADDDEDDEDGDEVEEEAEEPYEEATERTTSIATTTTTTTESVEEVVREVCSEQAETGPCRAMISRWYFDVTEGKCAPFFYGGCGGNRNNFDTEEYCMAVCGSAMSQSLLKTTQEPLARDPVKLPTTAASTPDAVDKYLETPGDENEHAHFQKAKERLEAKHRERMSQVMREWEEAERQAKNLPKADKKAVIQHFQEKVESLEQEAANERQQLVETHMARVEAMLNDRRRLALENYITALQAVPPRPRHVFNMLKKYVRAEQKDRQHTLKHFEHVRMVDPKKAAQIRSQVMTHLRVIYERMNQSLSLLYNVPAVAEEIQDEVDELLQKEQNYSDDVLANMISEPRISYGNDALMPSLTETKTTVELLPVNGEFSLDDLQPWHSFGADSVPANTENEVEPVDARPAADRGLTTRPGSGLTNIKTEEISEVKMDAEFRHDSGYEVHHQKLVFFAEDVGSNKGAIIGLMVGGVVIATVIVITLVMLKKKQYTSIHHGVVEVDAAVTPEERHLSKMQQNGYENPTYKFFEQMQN
# [7] = Inhibition of Cu2+ induced amyloid beta (1 to 40) aggregation assessed as reduction in fluorescence intensity at 20 uM preincubated for 5 mins in presence of CuCl2 followed by compound addition addition and incubated for 24 hrs by Thioflavin T based fluorometric assay; outline: as §1
# [8] = molecular target: T1, Amyloid-beta precursor protein; experiment: Inhibition of self-induced amyloid beta (1 to 42) (unknown origin) aggregation assessed as decrease in negative band ellipticity and shift around 230 nm resulting in inhibition of beta-sheets formation at 80 uM incubated for 24 hrs by circular dichroism spectroscopy
# Outline: (§3)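 CD spectra taken on Aβ42 (40 µM). Metal ion (ZnCl2 or CuCl2, 40 µM) was preincubated 5 min at room temperature where present, then compound (80 µM) was added and incubated at 37 °C for 24 h. Spectra recorded 190–270 nm in a 1.0 cm quartz cell, bandwidth 0.1 nm, response time 10 s.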
# [9] = molecular target: T1, Amyloid-beta precursor protein; experiment: Inhibition of self-induced amyloid beta (1 to 42) (unknown origin) aggregation assessed as decrease in negative band ellipticity and shift around 230 nm resulting in modulation of amyloid beta (1 to 42) conformation at 80 uM incubated for 24 hrs by circular dichroism spectroscopy; outline: as §3
# [10] = Inhibition of Zn2+ induced amyloid beta (1 to 40) aggregation assessed as appearance of granule like species at 0.1 to 100 uM incubated for 24 hrs uranyl acetate staining-based by TEM analysis; details: dose microM 0.1-100, time 24.0 hrs
# [11] = Inhibition of Cu2+ induced amyloid beta (1 to 40) aggregation assessed as appearance of granule like species at 0.1 to 100 uM incubated for 24 hrs uranyl acetate staining-based by TEM analysis; details: dose microM 0.1-100, time 24.0 hrs
# [12] = Disaggregation of Cu2+ induced fibrils of amyloid beta (1 to 40) assessed as appearance of small soluble fragments at 0.1 to 100 uM incubated for 24 hrs uranyl acetate staining-based by TEM analysis; details: dose microM 0.1-100, time 24.0 hrs
# [13] = system: PC-12; experiment: Cytotoxicity against rat PC-12 cells assessed as reduction in cell viability at 100 uM measured after 48 hrs by MTT assay relative to control; type: cell-based; details: pc-12, 48 h
# Outline: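 PC12 cells differentiated with NGF, then cultured overnight in RPMI-1640 with 10% FBS at 37 °C, 5% CO2. MTT assay with formazan absorbance at 570 nm. Viability = (OD test − blank)/(OD control − blank) × 100%, mean of three replicates.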
# [14] = molecular target: T1, Amyloid-beta precursor protein; experiment: Inhibition of amyloid beta (1 to 42)-induced paralysis in transgenic Caenorhabditis elegans CL4176 expressing human amyloid beta (1 to 42) assessed as paralyzed worms at 50 uM treated for 49 hrs at 25 degreeC by microscopic analysis (reference value: 87 %); parameters: scale not given: the % may be the effect or the level left
# [15] = molecular target: T1, Amyloid-beta precursor protein; experiment: Inhibition of amyloid beta (1 to 42)-induced paralysis in transgenic Caenorhabditis elegans CL4176 expressing human amyloid beta (1 to 42) assessed as paralyzed worms at 100 uM treated for 49 hrs at 25 degreeC by microscopic analysis (reference value: 87 %); parameters: scale not given: the % may be the effect or the level left
# [16] = molecular target: T1, Amyloid-beta precursor protein; experiment: Inhibition of amyloid beta (1 to 42)-induced paralysis in transgenic Caenorhabditis elegans CL4176 expressing human amyloid beta (1 to 42) assessed as paralyzed worms at 200 uM treated for 49 hrs at 25 degreeC by microscopic analysis (reference value: 87 %); parameters: scale not given: the % may be the effect or the level left
# [17] = molecular target: T1, Amyloid-beta precursor protein; experiment: Inhibition of amyloid beta (1 to 42)-induced paralysis in transgenic Caenorhabditis elegans GMC101 expressing human amyloid beta (1 to 42) assessed as paralyzed worms at 50 uM measured after 92 hrs by microscopic analysis relative to control; parameters: scale not given: the % may be the effect or the level left
# [18] = molecular target: T1, Amyloid-beta precursor protein; experiment: Inhibition of amyloid beta (1 to 42)-induced paralysis in transgenic Caenorhabditis elegans GMC101 expressing human amyloid beta (1 to 42) assessed as paralyzed worms at 100 uM measured after 92 hrs by microscopic analysis relative to control; parameters: scale not given: the % may be the effect or the level left
# [19] = molecular target: T1, Amyloid-beta precursor protein; experiment: Inhibition of amyloid beta (1 to 42)-induced paralysis in transgenic Caenorhabditis elegans GMC101 expressing human amyloid beta (1 to 42) assessed as paralyzed worms at 200 uM measured after 92 hrs by microscopic analysis relative to control; parameters: scale not given: the % may be the effect or the level left
# [20] = molecular target: T1, Amyloid-beta precursor protein; experiment: Inhibition of amyloid beta (1 to 42)-induced paralysis in transgenic Caenorhabditis elegans CL4176 L3 expressing human amyloid beta (1 to 42) assessed as roller movement of worms by microscopic analysis
# [21] = molecular target: T1, Amyloid-beta precursor protein; experiment: Inhibition of amyloid beta (1 to 42)-induced paralysis in transgenic Caenorhabditis elegans GMC101 L3 expressing human amyloid beta (1 to 42) assessed as reduction in fluorescence intensity at 50 uM incubated for 2 days by fluorescence based confocal microscopic analysis relative to control; details: time 2.0 day
# Outline: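 GMC101 L3 worms kept on compound plates (50, 100 µM) at 25 °C for 2 days, mounted on 2% agarose pads. GFP imaged by confocal microscopy at ex 488/em 500–530 nm and intensity quantified. Two experiments, 15 worms per group.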
smiles,measurement,setting,value
Oc1cc(CN(Cc2ccccn2)Cc2ccccn2)cc(C[P+](c2ccccc2)(c2ccccc2)c2ccccc2)c1.[Br-],Activity,[1],inactive
same,solubility,[2],Insoluble
same,inhibition,[3],Active
same,IC50,[4],27.4 µM
same,inhibition,[4],Dose-dependent effect
same,Activity,[5],Active
same,IC50,[6],12.5 µM
same,inhibition,[6],Dose-dependent effect
same,inhibition,[7],Active
same,inhibition,[8],Active
same,inhibition,[9],Active
same,inhibition,[10],Active
same,inhibition,[11],Active
same,Activity,[12],Active
same,Activity,[13],80.5%
same,Activity,[14],74%
same,Activity,[15],66%
same,Activity,[16],35%
same,Activity,[17],74%
same,Activity,[18],66%
same,Activity,[19],35%
same,Activity,[20],Active
same,inhibition,[21],43%
